According to paper PMC5955836 (ACS chemical neuroscience, 2018):
Entries after “also recorded” stand apart in the source; their conditions may differ. Read-outs that look alike come from different tables or passages of the source. One block for each molecule: values may come before it. Non-standard residues stand in square brackets, D forms with d.

Columns and labels:
mMC3R [1] = target: T1, mMC3R (Mus musculus, UniProt P33033); test: AlphaScreen cAMP antagonist assay; type: cell-based; conditions: for antagonist activity at the mMC3R: at the concentrations examined in this study
T1 sequence (P33033 whole entry): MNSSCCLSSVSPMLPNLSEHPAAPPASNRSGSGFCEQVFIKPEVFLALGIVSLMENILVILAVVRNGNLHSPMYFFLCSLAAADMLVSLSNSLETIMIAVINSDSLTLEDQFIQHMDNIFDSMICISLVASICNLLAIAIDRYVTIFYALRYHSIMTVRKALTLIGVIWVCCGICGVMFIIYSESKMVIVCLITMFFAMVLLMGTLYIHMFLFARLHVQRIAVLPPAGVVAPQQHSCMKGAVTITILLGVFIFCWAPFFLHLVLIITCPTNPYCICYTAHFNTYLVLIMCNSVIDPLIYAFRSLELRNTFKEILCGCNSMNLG

mMC1R [2] = target: T2, mMC1R (Mus musculus, UniProt Q01727); conditions: for mMC1R percent activation at 100 μM: no sigmoidal dose-response, relative to NDP-MSH; for agonist activity at the MC1R: up to 100 μM
T2 sequence (Q01727 whole entry): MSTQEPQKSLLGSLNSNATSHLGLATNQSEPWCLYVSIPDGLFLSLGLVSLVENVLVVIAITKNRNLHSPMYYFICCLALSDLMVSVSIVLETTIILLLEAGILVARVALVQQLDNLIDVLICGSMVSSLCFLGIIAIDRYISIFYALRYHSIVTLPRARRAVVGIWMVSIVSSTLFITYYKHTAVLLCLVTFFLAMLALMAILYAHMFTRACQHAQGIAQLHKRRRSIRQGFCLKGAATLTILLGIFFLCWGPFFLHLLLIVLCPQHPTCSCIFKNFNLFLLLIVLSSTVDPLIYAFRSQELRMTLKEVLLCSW

mMC5R [3] = target: T3, mMC5R (Mus musculus, UniProt P41149); type: cell-based; conditions: for mMC5R inverse agonist potency compared within series: fold less potent than KAF2039-9, the most potent inverse agonist; for mMC5R maximal decrease in basal activity at the plateau: sigmoidal dose-response, relative to basal
T3 sequence (P41149 whole entry): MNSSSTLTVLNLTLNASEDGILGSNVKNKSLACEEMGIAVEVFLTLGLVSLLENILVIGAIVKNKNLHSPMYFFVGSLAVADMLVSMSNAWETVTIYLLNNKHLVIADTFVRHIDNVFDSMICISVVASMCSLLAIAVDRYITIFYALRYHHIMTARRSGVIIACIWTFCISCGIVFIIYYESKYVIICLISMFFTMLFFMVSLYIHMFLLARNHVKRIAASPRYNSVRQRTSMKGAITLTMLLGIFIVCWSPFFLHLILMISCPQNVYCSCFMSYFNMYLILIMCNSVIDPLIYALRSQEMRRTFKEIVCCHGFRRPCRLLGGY

[4] = Mouse feeding study, intrathecal injection: body weight; type: in vivo; conditions: male WT mice, 2 nmol, up to 72 hours post-injection
Summary of the method: (§1)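 Eight male WT mice, 24 weeks old, singly housed, ad libitum chow, reversed 12 h light/dark (lights off 12:00pm), 23–25°C. Crossover, non-fasting; single IT injection 2 h before lights out of 2 nmol/5 μL (20% solutol stock diluted in ddH2O) or matched vehicle; 7 days between treatments. Food and body weight at 2–72 h; two-factor repeated-measures ANOVA (drug × time).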

Male Wildtype (WT) mice = test: Mouse feeding study, intrathecal injection: cumulative food intake; type: in vivo
Summary of the method: as §1

MC3R = conditions: unable to bind at up to this concentration; cited from earlier work
MC4R = conditions: unable to bind at up to this concentration; cited from earlier work
MC1R = conditions: read-out: MC1R agonist EC50; cited from earlier work
mMC3R [5] = target: T1, mMC3R; conditions: highest concentrations of antagonist assayed; cited from earlier work
mMC4R [6] = target: T4, mMC4R (Mus musculus, UniProt P56450); conditions: cited from earlier work
T4 sequence (P56450 whole entry): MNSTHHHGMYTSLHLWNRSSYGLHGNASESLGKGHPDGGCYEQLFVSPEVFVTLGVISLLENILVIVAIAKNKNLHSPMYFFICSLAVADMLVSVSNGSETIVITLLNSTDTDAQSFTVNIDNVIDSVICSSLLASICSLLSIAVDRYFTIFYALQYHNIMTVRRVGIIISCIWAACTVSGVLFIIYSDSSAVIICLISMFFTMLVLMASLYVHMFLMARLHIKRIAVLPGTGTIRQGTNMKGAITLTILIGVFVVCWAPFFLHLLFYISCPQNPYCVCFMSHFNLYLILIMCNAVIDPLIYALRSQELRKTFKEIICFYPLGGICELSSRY

[7] = target: mouse melanocortin-4 receptor (mouse) (UniProt P56450)
mouse melanocortin-4 receptor (mouse), sequence (P56450 whole entry): as above

mMC4R [8] = target: T4, mMC4R; test: AlphaScreen cAMP antagonist assay; type: cell-based
[9] = target: mouse melanocortin-1 receptor (mouse) (UniProt Q01727)
mouse melanocortin-1 receptor (mouse), sequence (Q01727 whole entry): as the sequence (Q01727 whole entry) above

mMC3R [10] = target: T1, mMC3R; conditions: previously published peptide, cited from earlier work
mMC4R [11] = target: T4, mMC4R; conditions: cited from earlier work; remark: listed apart in the source
mMC5R [12] = target: T3, mMC5R; conditions: read-out: mMC5R Inverse Agonist EC50; previously published peptide; cited from earlier work
mMC1R [13] = target: T2, mMC1R; conditions: read-out: mMC1R Agonist EC50; previously published peptide; cited from earlier work
[14] = Schild analysis with NDP-MSH, < 5.5 = no antagonist potency at up to 10,000 nM

Molecule: C[C@@H]1NC(=O)[C@H](CC(N)=O)NC(=O)[C@H](Cc2ccccc2)NC(=O)[C@H](Cc2ccccc2)NC(=O)[C@H](CCCNC(=N)N)NC(=O)[C@@H]2CCCN2C(=O)[C@H]2CCCN2C(=O)CNC1=O [Compound 2, c[Pro-Arg-Phe-Phe-Asn-Ala-Gly-DPro]]
antagonist activity at the mMC3R (mMC3R [1]): not observed | mMC1R percent activation at 100 μM (mMC1R [2]): 60% @ 100 μM | agonist activity at the MC1R (mMC1R [2]): partially stimulate | mMC5R percent decrease in receptor activity compared to basal at 100 μM (mMC5R [3]; 100 μM, no plateau): −25% @ 100 μM

Molecule: C[C@@H]1NC(=O)[C@H](CC(N)=O)NC(=O)[C@H](Cc2ccccc2)NC(=O)[C@H](Cc2ccccc2)NC(=O)[C@H](CCCNC(=N)N)NC(=O)[C@@H]2CCCN2C(=O)[C@H]2CCCN2C(=O)[C@H](CO)NC1=O [Compound 3, c[Pro-Arg-Phe-Phe-Asn-Ala-Ser-DPro]]
mMC1R percent activation at 100 μM (mMC1R [2]): 35% @ 100 μM | agonist activity at the MC1R (mMC1R [2]): partially stimulate | mMC5R percent decrease in receptor activity compared to basal at 100 μM (mMC5R [3]; 100 μM, no plateau): −55% @ 100 μM | mMC5R percent decrease in receptor activity compared to basal at 100 μM (mMC5R [3]; 100000.0): −55%

Molecule: C[C@@H]1NC(=O)[C@H](CC(N)=O)NC(=O)[C@H](Cc2ccccc2)NC(=O)[C@H](Cc2ccccc2)NC(=O)[C@H](CCCNC(=N)N)NC(=O)[C@@H]2CCCN2C(=O)[C@H]2CCCN2C(=O)[C@H](CCCCN)NC1=O [Compound 4, c[Pro-Arg-Phe-Phe-Asn-Ala-Lys-DPro]]
mMC5R percent decrease in receptor activity compared to basal at 100 μM (mMC5R [3]; 100 μM, no plateau): −40% @ 100 μM | mMC5R percent decrease in receptor activity compared to basal at 100 μM (mMC5R [3]; 100000.0): −40%

Molecule: CC(C)C[C@@H]1NC(=O)[C@H](C)NC(=O)[C@H](CC(N)=O)NC(=O)[C@H](Cc2ccccc2)NC(=O)[C@H](Cc2ccccc2)NC(=O)[C@H](CCCNC(=N)N)NC(=O)[C@@H]2CCCN2C(=O)[C@H]2CCCN2C1=O [Compound 6, c[Pro-Arg-Phe-Phe-Asn-Ala-Leu-DPro]]
antagonist activity at the mMC3R (mMC3R [1]): not observed | mMC5R percent decrease in receptor activity compared to basal at 100 μM (mMC5R [3]; 100 μM, no plateau): −35% @ 100 μM

Molecule: CCCC[C@@H]1NC(=O)[C@H](C)NC(=O)[C@H](CC(N)=O)NC(=O)[C@H](Cc2ccccc2)NC(=O)[C@H](Cc2ccccc2)NC(=O)[C@H](CCCNC(=N)N)NC(=O)[C@@H]2CCCN2C(=O)[C@H]2CCCN2C1=O [Compound 7, c[Pro-Arg-Phe-Phe-Asn-Ala-Nle-DPro]]
mouse body weight vs vehicle [4]: main effect of drug | mouse body weight vs vehicle ([4]; listed as KAF2039-7): treated animals weighing more than control animals | mMC5R percent decrease in receptor activity compared to basal at 100 μM (mMC5R [3]; 100 μM, no plateau): −35% @ 100 μM | mMC5R percent decrease in receptor activity compared to basal at 100 μM (mMC5R [3]; 100000.0): –35% | cumulative food intake vs vehicle (Male Wildtype (WT) mice; 2 nmol IT single injection, 2 and 6 hours post-injection): ate significantly more food | food intake trend vs vehicle (Male Wildtype (WT) mice; 2 nmol IT, up to 72 hours post-injection, listed as KAF2039-7): prolonged trend of increased food intake; also recorded: strong trend in increased food intake; also recorded: trend exhibited out until 72 hours post-injection | main effect of drug on food intake, two-factor repeated measures ANOVA (Male Wildtype (WT) mice; 2 nmol, first 72 hours post-injection): main effect of drug

Molecule: C[C@@H]1NC(=O)[C@H](CC(N)=O)NC(=O)[C@H](Cc2ccccc2)NC(=O)[C@H](Cc2ccccc2)NC(=O)[C@H](CCCNC(=N)N)NC(=O)[C@@H]2CCCN2C(=O)[C@H]2CCCN2C(=O)[C@H](Cc2c[nH]c3ccccc23)NC1=O [Compound 8, c[Pro-Arg-Phe-Phe-Asn-Ala-Trp-DPro]]
mMC1R partial agonist maximal percent activated (mMC1R [2]): 50% | mMC5R inverse agonist potency compared within series (mMC5R [3]): equipotent to each other | mMC5R maximal decrease in basal activity at the plateau (mMC5R [3]): −20%

Molecule: C[C@@H]1NC(=O)[C@H](CC(N)=O)NC(=O)[C@H](Cc2ccccc2)NC(=O)[C@H](Cc2ccccc2)NC(=O)[C@H](CCCNC(=N)N)NC(=O)[C@@H]2CCCN2C(=O)[C@H]2CCCN2C(=O)[C@H](Cc2ccc(O)cc2)NC1=O [Compound 9, c[Pro-Arg-Phe-Phe-Asn-Ala-Tyr-DPro]]
mMC5R percent decrease in receptor activity compared to basal at 100 μM (mMC5R [3]; 100 μM, no plateau): −40% @ 100 μM

Molecule: C[C@@H]1NC(=O)[C@H](CC(N)=O)NC(=O)[C@H](Cc2ccccc2)NC(=O)[C@H](Cc2ccccc2)NC(=O)[C@H](CCCNC(=N)N)NC(=O)[C@@H]2CCCN2C(=O)[C@H]2CCCN2C(=O)[C@H](CC2CCCCC2)NC1=O [Compound 10, c[Pro-Arg-Phe-Phe-Asn-Ala-Cha-DPro]]
mMC5R inverse agonist potency compared within series (mMC5R [3]): 5 fold | mMC5R maximal decrease in basal activity at the plateau (mMC5R [3]): −20%

Molecule: C[C@@H]1NC(=O)[C@H](CC(N)=O)NC(=O)[C@H](Cc2ccccc2)NC(=O)[C@H](Cc2ccccc2)NC(=O)[C@H](CCCNC(=N)N)NC(=O)[C@@H]2CCCN2C(=O)[C@H]2CCCN2C(=O)[C@H](CCc2ccccc2)NC1=O [Compound 11, c[Pro-Arg-Phe-Phe-Asn-Ala-hPhe-DPro]]
mMC5R inverse agonist potency compared within series (mMC5R [3]): equipotent to each other | mMC5R maximal decrease in basal activity at the plateau (mMC5R [3]): −20% | mMC5R maximal decrease in basal activity at the plateau (mMC5R [3]; listed as KAF2039-13): 20%

Molecule: H-Ser-Arg-Phe-Phe-Asn-Ala-Phe-Ser-OH (H-SRFFNAFS-OH)
binding to the MC3R (MC3R): > 20 µM | binding to the MC4R (MC4R): > 20 µM

Molecule: H-Tyr-c[Cys-Arg-Phe-Phe-Asn-Ala-Phe-Cys]-Tyr-OH [AGRP[109-118]]
EC50 (MC1R): 3000 nM | antagonist potency at the mMC3R (mMC3R [5]): does not possess an antagonist potency at the mMC3R that is quantifiable | antagonist pA2 at the mMC4R (mMC4R [6]): 6.8

agonist EC50, cAMP AlphaScreen, HEK293 cells stably expressing mMC4R [7]: 0.35 nM
Molecule: NDP-MSH (4-Norleucine-7-D-Phenylalanine): Ac-Ser-Tyr-Ser-Nle-Glu-His-DPhe-Arg-Trp-Gly-Lys-Pro-Val-NH2 (peptide)

mMC3R Antagonist pA2 (mMC3R [1]; [14]): < 5.5 | antagonist activity at the mMC3R (mMC3R [1]): not observed | mMC1R percent activation at 100 μM (mMC1R [2]): 40% @ 100 μM | agonist activity at the MC1R (mMC1R [2]): partially stimulate | mMC5R percent decrease in receptor activity compared to basal at 100 μM (mMC5R [3]; 100 μM, no plateau): −25% @ 100 μM | mMC5R percent decrease in receptor activity compared to basal at 100 μM (mMC5R [3]; 100 μM, no plateau, listed as Asp^7): -25% | mMC4R Antagonist pA2 (mMC4R [8]; [14]): < 5.5 | antagonist potency at the mMC4R (mMC4R [8]; at the concentrations used in this study): not measurable
Molecule: c[Pro-Arg-Phe-Phe-Asn-Ala-Asp-DPro] (cyclo(PRFFNAD[dP]); SMILES C[C@@H]1NC(=O)[C@H](CC(N)=O)NC(=O)[C@H](Cc2ccccc2)NC(=O)[C@H](Cc2ccccc2)NC(=O)[C@H](CCCNC(=N)N)NC(=O)[C@@H]2CCCN2C(=O)[C@H]2CCCN2C(=O)[C@H](CC(=O)O)NC1=O) [Compound 5]

partial agonist: maximal percent activated, cAMP AlphaScreen, HEK293 cells [9]: 50%
Molecule: c[Pro-Arg-Phe-Phe-Asn-Ala-Trp-DPro] (peptide)

Molecule: hAGRP(87-132): Human agouti-related protein fragment 87-132, antagonist of MC3R and MC4R; previously published peptide
mMC3R Antagonist pA2 (mMC3R [10]): 8.9±0.2 | Ki (mMC3R [10]; read-out: mMC3R Antagonist Ki): 1.3 nM | selectivity for the MC4R (vs MC3R) (mMC4R [11]): equipotent | mMC4R Antagonist pA2 (mMC4R [11]; previously published peptide): 9.4±1.0 | Ki (mMC4R [11]; read-out: mMC4R Antagonist Ki, previously published peptide): 0.4 nM | EC50 (mMC5R [12]): > 100 µM | EC50 (mMC1R [13]): > 100 µM
